Test results reported in ChEMBL document CHEMBL2375313, “Synthesis, in vitro antitumor evaluation and DNA-binding study of novel tetrahydroquinolines and some derived tricyclic and tetracyclic ring systems” (Eur J Med Chem, 2013).

Key:
Format in all cases: functional
[1] = system: HOP-92; test: Cytotoxicity against human HOP92 cells assessed as growth inhibition at 10 uM after 48 hrs by sulphorhodamine B assay; conditions: HOP-92, 48 h, read-out: GI
Method in brief: (§1)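 NCI-60 one-dose screen per the NCI Drug Evaluation Branch protocol. Cells given a single 10 µM concentration with 48 h continuous exposure. Growth estimated by sulphorhodamine B protein assay. Result expressed as percentage growth inhibition relative to untreated growth.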

[2] = system: NCI-H23; test: Cytotoxicity against human NCI-H23 cells assessed as growth inhibition at 10 uM after 48 hrs by sulphorhodamine B assay; conditions: NCI-H23, 48 h, read-out: GI; method in brief: as §1
[3] = Cytotoxicity against human EKVX cells assessed as growth inhibition at 10 uM after 48 hrs by sulphorhodamine B assay; conditions: read-out: GI; method in brief: as §1
[4] = system: A549; test: Cytotoxicity against human A549 cells assessed as growth inhibition at 10 uM after 48 hrs by sulphorhodamine B assay; conditions: A549, 48 h, read-out: GI; method in brief: as §1
[5] = system: NCI/ADR-RES; test: Cytotoxicity against human NCI/ADR-RES cells assessed as growth inhibition at 10 uM after 48 hrs by sulphorhodamine B assay; conditions: read-out: GI; method in brief: as §1
[6] = system: SNB-75; test: Cytotoxicity against human SNB75 cells assessed as growth inhibition at 10 uM after 48 hrs by sulphorhodamine B assay; conditions: SNB-75, 48 h, read-out: GI; method in brief: as §1
[7] = system: U-251; test: Cytotoxicity against human U251 cells assessed as growth inhibition at 10 uM after 48 hrs by sulphorhodamine B assay; conditions: U-251, 48 h, read-out: GI; method in brief: as §1
[8] = system: SNB-19; test: Cytotoxicity against human SNB19 cells assessed as growth inhibition at 10 uM after 48 hrs by sulphorhodamine B assay; conditions: SNB-19, 48 h, read-out: GI; method in brief: as §1
[9] = system: SF-295; test: Cytotoxicity against human SF295 cells assessed as growth inhibition at 10 uM after 48 hrs by sulphorhodamine B assay; conditions: SF-295, 48 h, read-out: GI; method in brief: as §1
[10] = system: DU-145; test: Cytotoxicity against human DU145 cells assessed as growth inhibition at 10 uM after 48 hrs by sulphorhodamine B assay; conditions: DU-145, 48 h, read-out: GI; method in brief: as §1
[11] = system: SF-268; test: Cytotoxicity against human SF268 cells assessed as growth inhibition at 10 uM after 48 hrs by sulphorhodamine B assay; conditions: SF-268, 48 h, read-out: GI; method in brief: as §1
[12] = system: PC-3; test: Cytotoxicity against human PC3 cells assessed as growth inhibition at 10 uM after 48 hrs by sulphorhodamine B assay; conditions: PC-3, 48 h, read-out: GI; method in brief: as §1
[13] = system: UACC-62; test: Cytotoxicity against human UACC62 cells assessed as growth inhibition at 10 uM after 48 hrs by sulphorhodamine B assay; conditions: UACC-62, 48 h, read-out: GI; method in brief: as §1
[14] = system: SK-MEL-2; test: Cytotoxicity against human SK-MEL-2 cells assessed as growth inhibition at 10 uM after 48 hrs by sulphorhodamine B assay; conditions: SK-MEL-2, 48 h, read-out: GI; method in brief: as §1
[15] = system: SK-MEL-5; test: Cytotoxicity against human SK-MEL-5 cells assessed as growth inhibition at 10 uM after 48 hrs by sulphorhodamine B assay; conditions: SK-MEL-5, 48 h, read-out: GI; method in brief: as §1
[16] = system: M14; test: Cytotoxicity against human M14 cells assessed as growth inhibition at 10 uM after 48 hrs by sulphorhodamine B assay; conditions: M14, 48 h, read-out: GI; method in brief: as §1
[17] = system: LOX IMVI; test: Cytotoxicity against human LOXIMVI cells assessed as growth inhibition at 10 uM after 48 hrs by sulphorhodamine B assay; conditions: read-out: GI; method in brief: as §1
[18] = system: UO-31; test: Cytotoxicity against human UO31 cells assessed as growth inhibition at 10 uM after 48 hrs by sulphorhodamine B assay; conditions: UO-31, 48 h, read-out: GI; method in brief: as §1
[19] = system: CAKI-1; test: Cytotoxicity against human Caki1 cells assessed as growth inhibition at 10 uM after 48 hrs by sulphorhodamine B assay; conditions: CAKI-1, 48 h, read-out: GI; method in brief: as §1
[20] = system: RXF 393; test: Cytotoxicity against human RXF393 cells assessed as growth inhibition at 10 uM after 48 hrs by sulphorhodamine B assay; conditions: RXF 393, 48 h, read-out: GI; method in brief: as §1
[21] = system: ACHN; test: Cytotoxicity against human ACHN cells assessed as growth inhibition at 10 uM after 48 hrs by sulphorhodamine B assay; conditions: read-out: GI; method in brief: as §1
[22] = system: SR; test: Cytotoxicity against human SR cells assessed as growth inhibition at 10 uM after 48 hrs by sulphorhodamine B assay; conditions: read-out: GI; method in brief: as §1
[23] = system: A498; test: Cytotoxicity against human A498 cells assessed as growth inhibition at 10 uM after 48 hrs by sulphorhodamine B assay; conditions: A498, 48 h, read-out: GI; method in brief: as §1
[24] = system: RPMI-8226; test: Cytotoxicity against human RPMI8226 cells assessed as growth inhibition at 10 uM after 48 hrs by sulphorhodamine B assay; conditions: RPMI-8226, 48 h, read-out: GI; method in brief: as §1
[25] = system: MOLT-4; test: Cytotoxicity against human MOLT4 cells assessed as growth inhibition at 10 uM after 48 hrs by sulphorhodamine B assay; conditions: MOLT-4, 48 h, read-out: GI; method in brief: as §1
[26] = system: K562; test: Cytotoxicity against human K562 cells assessed as growth inhibition at 10 uM after 48 hrs by sulphorhodamine B assay; conditions: K562, 48 h, read-out: GI; method in brief: as §1
[27] = system: HL-60(TB); test: Cytotoxicity against human HL-60(TB) cells assessed as growth inhibition at 10 uM after 48 hrs by sulphorhodamine B assay; conditions: HL-60, 48 h, read-out: GI
Method in brief: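 NCI-60 one-dose primary screen run to the Drug Evaluation Branch protocol. Cells are exposed to a single 10 µM concentration for 48 h continuously, and growth is read by SRB protein assay. Data are reported as percent growth of treated cells, expressed as % growth inhibition.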

[28] = system: SK-OV-3; test: Cytotoxicity against human SKOV3 cells assessed as growth inhibition at 10 uM after 48 hrs by sulphorhodamine B assay; conditions: SK-OV-3, 48 h, read-out: GI; method in brief: as §1
[29] = system: CCRF-CEM; test: Cytotoxicity against human CCRF-CEM cells assessed as growth inhibition at 10 uM after 48 hrs by sulphorhodamine B assay; conditions: read-out: GI; method in brief: as §1
[30] = system: OVCAR-5; test: Cytotoxicity against human OVCAR5 cells assessed as growth inhibition at 10 uM after 48 hrs by sulphorhodamine B assay; conditions: OVCAR-5, 48 h, read-out: GI; method in brief: as §1
[31] = system: OVCAR-4; test: Cytotoxicity against human OVCAR4 cells assessed as growth inhibition at 10 uM after 48 hrs by sulphorhodamine B assay; conditions: OVCAR-4, 48 h, read-out: GI; method in brief: as §1
[32] = system: IGROV-1; test: Cytotoxicity against human IGROV1 cells assessed as growth inhibition at 10 uM after 48 hrs by sulphorhodamine B assay; conditions: IGROV-1, 48 h, read-out: GI; method in brief: as §1
[33] = system: T47D; test: Cytotoxicity against human T47D cells assessed as growth inhibition at 10 uM after 48 hrs by sulphorhodamine B assay; conditions: read-out: GI; method in brief: as §1
[34] = system: Hs-578T; test: Cytotoxicity against human Hs578T cells assessed as growth inhibition at 10 uM after 48 hrs by sulphorhodamine B assay; conditions: read-out: GI; method in brief: as §1
[35] = system: NCI-H522; test: Cytotoxicity against human NCI-H522 cells assessed as growth inhibition at 10 uM after 48 hrs by sulphorhodamine B assay; conditions: NCI-H522, 48 h, read-out: GI; method in brief: as §1
[36] = system: HT-29; test: Cytotoxicity against human HT-29 cells assessed as growth inhibition at 10 uM after 48 hrs by sulphorhodamine B assay; conditions: HT-29, 48 h, read-out: GI; method in brief: as §1
[37] = system: MCF7; test: Cytotoxicity against human MCF7 cells assessed as growth inhibition at 10 uM after 48 hrs by sulphorhodamine B assay; conditions: MCF7, 48 h, read-out: GI; method in brief: as §1
[38] = system: MDA-MB-435; test: Cytotoxicity against human MDA-MB-435 cells assessed as growth inhibition at 10 uM after 48 hrs by sulphorhodamine B assay; conditions: MDA-MB-435, 48 h, read-out: GI; method in brief: as §1
[39] = system: HCT-15; test: Cytotoxicity against human HCT15 cells assessed as growth inhibition at 10 uM after 48 hrs by sulphorhodamine B assay; conditions: HCT-15, 48 h, read-out: GI; method in brief: as §1
[40] = system: MDA-MB-468; test: Cytotoxicity against human MDA-MB-468 cells assessed as growth inhibition at 10 uM after 48 hrs by sulphorhodamine B assay; conditions: MDA-MB-468, 48 h, read-out: GI; method in brief: as §1
[41] = system: HCT-116; test: Cytotoxicity against human HCT116 cells assessed as growth inhibition at 10 uM after 48 hrs by sulphorhodamine B assay; conditions: HCT-116, 48 h, read-out: GI; method in brief: as §1

CC1CCCc2c1nc1ncnc(N)c1c2-c1ccc(Cl)cc1 (stereo unspecified)
inhibition of growth at 10 µM [1]: 25.3%
inhibition of growth at 10 µM [2]: < 10%
inhibition of growth at 10 µM [3]: < 10%
inhibition of growth at 10 µM [4]: < 10%
inhibition of growth at 10 µM [5]: < 10%
inhibition of growth at 10 µM [6]: 21.5%
inhibition of growth at 10 µM [7]: 14.5%
inhibition of growth at 10 µM [8]: 21.3%
inhibition of growth at 10 µM [9]: < 10%
inhibition of growth at 10 µM [10]: < 10%
inhibition of growth at 10 µM [11]: 12.3%
inhibition of growth at 10 µM [12]: 24.2%
inhibition of growth at 10 µM [13]: 13.8%
inhibition of growth at 10 µM [14]: < 10%
inhibition of growth at 10 µM [15]: 10.2%
inhibition of growth at 10 µM [16]: < 10%
inhibition of growth at 10 µM [17]: < 10%
inhibition of growth at 10 µM [18]: 10.1%
inhibition of growth at 10 µM [19]: < 10%
inhibition of growth at 10 µM [20]: 11%
inhibition of growth at 10 µM [21]: < 10%
inhibition of growth at 10 µM [22]: < 10%
inhibition of growth at 10 µM [23]: 27.7%
inhibition of growth at 10 µM [24]: 21.3%
inhibition of growth at 10 µM [25]: < 10%
inhibition of growth at 10 µM [26]: 25%
inhibition of growth at 10 µM [27]: 12.4%
inhibition of growth at 10 µM [28]: 12%
inhibition of growth at 10 µM [29]: 22.2%
inhibition of growth at 10 µM [30]: < 10%
inhibition of growth at 10 µM [31]: 17.8%
inhibition of growth at 10 µM [32]: < 10%
inhibition of growth at 10 µM [33]: 40%
inhibition of growth at 10 µM [34]: 14.7%
inhibition of growth at 10 µM [35]: 11%
inhibition of growth at 10 µM [36]: 13.3%
inhibition of growth at 10 µM [37]: < 10%
inhibition of growth at 10 µM [38]: < 10%
inhibition of growth at 10 µM [39]: 10%
inhibition of growth at 10 µM [40]: 20%
inhibition of growth at 10 µM [41]: 14%
